Screening results: PubChem BioAssay, several laboratories
Rows were chosen to be rich in hits. Some 1.8% of all compounds tested hit in one or more screens of this group.
eLon inh – inhibits E. coli Lon protease | P0A9M0 | purified E. coli Lon protease, fluorescence polarization | inhibition, % at 7.94 µM | actives 0.42% (n = 360,000) | AID 602123; in the data active = inhibition above about 13%, passing the limit was not always enough
Target sequence (P0A9M0 whole entry, looked up): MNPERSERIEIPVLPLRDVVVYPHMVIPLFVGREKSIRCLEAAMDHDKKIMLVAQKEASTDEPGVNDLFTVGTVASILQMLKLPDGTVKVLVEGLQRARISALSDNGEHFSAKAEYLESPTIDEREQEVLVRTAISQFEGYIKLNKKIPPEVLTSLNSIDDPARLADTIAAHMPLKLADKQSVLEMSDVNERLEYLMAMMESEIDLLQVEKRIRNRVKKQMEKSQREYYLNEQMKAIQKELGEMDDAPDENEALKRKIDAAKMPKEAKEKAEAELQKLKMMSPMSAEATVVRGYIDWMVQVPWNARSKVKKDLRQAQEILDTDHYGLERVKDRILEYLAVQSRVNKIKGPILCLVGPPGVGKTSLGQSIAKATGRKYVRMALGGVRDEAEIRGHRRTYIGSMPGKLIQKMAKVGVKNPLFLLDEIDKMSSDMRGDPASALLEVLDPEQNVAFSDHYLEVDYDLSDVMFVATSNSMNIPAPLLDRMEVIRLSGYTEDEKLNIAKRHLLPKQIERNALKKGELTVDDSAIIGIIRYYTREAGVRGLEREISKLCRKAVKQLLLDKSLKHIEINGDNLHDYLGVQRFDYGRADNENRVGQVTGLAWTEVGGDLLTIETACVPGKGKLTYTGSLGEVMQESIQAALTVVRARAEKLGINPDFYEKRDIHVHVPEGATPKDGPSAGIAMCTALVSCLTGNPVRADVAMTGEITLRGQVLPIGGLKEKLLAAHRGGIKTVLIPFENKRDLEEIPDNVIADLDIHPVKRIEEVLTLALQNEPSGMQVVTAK
SKN-1 block – blocks SKN-1 activity in C. elegans; C. elegans VP596 Pgst-4::GFP/RFP ratio, acrylamide-induced, 24 h; inhibition, % at 21.8 µM; actives 0.49% (n = 360,000);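 active = interference check ratio from 0.5 to 1.5 plus GFP to RFP signal ratio inhibition reaching or exceeding a fixed threshold, cut at about 30% in these data, passing the limit was not always enough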
iPSC survival up – increases survival of single human iPS cells; hiPSC single-cell survival, ATPlite luminescence; 100% = ROCK inhibitor wells, 0% = DMSO; survival enhancement, % at 20 µM; actives 0.044% (n = 360,000); AID 602274; in the data active = survival enhancement above about 18%;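 also: cells exposed to compounds for 16 hours before the ATP read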
PREPL inhibitor – inhibits the human prolyl oligopeptidase-like enzyme. Q4J6C6. recombinant PREPL, fluorescence polarization activity-based probe. inhibition, % at 5.96 µM. actives 0.68% (n = 320,000); in the data active = inhibition above about 43%
TbMetRS inhib – Trypanosoma brucei MetRS inhibition; purified T. brucei MetRS, ATP depletion, Kinase-Glo luminescence; actives 0.4% (n = 360,000); AID 624268; inhibition, % at 11.9 µM;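 active = inhibition above a per-plate cutoff of the control wells' mean inhibition plus 3 SD, cut at about 5.5% in these data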
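Test system: purified T. brucei MetRS enzyme. Also added: ATP, methionine and E. coli bulk tRNA substrates. Compound: 11.9 µM single point. Schedule: 15 min enzyme-compound preincubation, 2 h reaction, 10 min detection, 25 °C. Signal: luciferase luminescence of residual ATP, Kinase-Glo. Evaluation: percent inhibition versus plate control medians. Controls: DMSO wells, low control.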
MT1-MMP act inh – inhibitors of human MT1-MMP activation | P50281 | HT1080 RFP-PRO-GFP cells, GFP/RFP ratio fluorescence, overnight; percent of plate control window, DMSO zero | GFP/RFP ratio change, % at 20 µM | actives 0.061% (n = 360,000) | AID 651647;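 active = GFP/RFP ratio change of at least 30% with cell ATP level not reduced by more than half and red fluorescence within 50% of control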
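Test system: HT1080 RFP-PRO-GFP cells; Benchmarks: DMSO and RFP-L50D-GFP cell wells; Timing: cells overnight before dosing, compound overnight, 37 °C, 5% CO2; Compound: one 20 µM compound dose with 1% DMSO; Read-out: GFP/RFP fluorescence ratio.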
Tb MetRS conf – confirmation of Trypanosoma brucei MetRS inhibitors; T. brucei MetRS enzyme, luminescence (ATP depletion); actives 93% (n = 1,400); inhibition, % at 11.9 µM; shares compounds with TbMetRS inhib; in the data active = inhibition above about 7%
Jurkat cytotox – counter-screen for T. brucei MetRS inhibitors: Jurkat cell cytotoxicity | actives 12% (n = 1,400) | shares compounds with TbMetRS inhib | AID 624413 | inhibition, % at 8.3 µM | Jurkat cells viability, ATP luminescence; in the data active = inhibition above about 15%
TbMetRS FP orth – T. brucei MetRS inhibition, orthogonal assay; shares compounds with TbMetRS inhib; purified T. brucei MetRS, fluorescence polarization; inhibition, % at 11.9 µM; actives 44% (n = 1,400); in the data active = inhibition above about 17%
Numbers stand for hits; i = inactive; nt = no result shown.

SMILES | eLon inh | SKN-1 block | iPSC survival up | PREPL inhibitor | TbMetRS inhib | MT1-MMP act inh | Tb MetRS conf | Jurkat cytotox | TbMetRS FP orth
O=C1CCCC(=NNC(=O)c2cc3ccccc3cc2O)C1 | i | i | i | i | 5.9 | i | 24 | i | i
Cc1ccc(N2CC(c3nc4ccccc4[nH]3)CC2=O)c(C)c1 (centres undefined) | i | i | i | i | 8.3 | i | 9.2 | i | i
Cn1nc(C(F)(F)F)c(-c2cccc(C(F)(F)F)c2)c1NC(=O)Nc1ccc(F)cc1 | i | i | i | i | 40.6 | i | 58.4 | i | 38.3
Clc1ccccc1OCc1nnc(-c2ccccc2Br)o1 | i | i | i | i | i | i | nt | nt | nt
COc1ccc(CNC(=O)CSc2nnc3c(n2)[nH]c2ccc(C)cc23)cc1 | i | i | i | i | 33 | i | 82 | i | 55
NC(=O)C1Cc2ccccc2CN1C(=O)c1cc(C2CC2)nn1-c1ccccc1 (centres undefined) | i | i | i | i | i | i | nt | nt | nt
CNC(=S)NNC(=O)c1ccc(=O)n(Cc2cccc(C(F)(F)F)c2)c1 | i | i | i | i | 6.1 | i | 13 | i | i
OC(c1cccc(Cl)c1)c1ncc(-c2ccc3ccccc3c2)[nH]1 (centres undefined) | i | i | i | nt | 42 | i | 74 | i | 47
COc1cccc(C(=O)N(Cc2cccs2)C2CCS(=O)(=O)C2)c1 (centres undefined) | i | i | i | i | i | i | nt | nt | nt
CC1=C(C(=O)N2CCOCC2)CC(CC(=O)NC2CC2)C(=O)N1Cc1ccc(F)cc1 (centres undefined) | i | i | i | nt | i | i | nt | nt | nt
CC1CCCN(c2cc(N(C)CCO)c([N+](=O)[O-])c3nonc23)C1 (centres undefined) | i | i | i | i | i | i | nt | nt | nt
O=C(O)COc1ccc2nsnc2c1Cl | i | i | i | i | i | i | nt | nt | nt
O=C(c1ccco1)N1CCN(C(=O)c2ccc(COc3ccc(Cl)cc3Cl)o2)CC1 | i | i | i | i | 5.9 | i | 16 | i | i
C=CCSc1nnc2c(n1)OC(c1c(C)[nH]n(-c3ccccc3)c1=O)Nc1ccccc1-2 (centres undefined) | i | i | i | i | i | i | nt | nt | nt
CC1(C(=O)NS(=O)(=O)c2ccc3c(c2)CCO3)CCN1C(=O)c1ccccc1CCc1ccccc1 (centres undefined) | i | i | i | nt | i | i | nt | nt | nt
O=C(NCc1nc2ccccc2[nH]1)c1ccc(S(=O)(=O)N2CCOCC2)cc1 | i | i | i | i | 12 | i | 21 | i | i
CSC(=S)N/N=C/c1ccccc1 | i | i | i | i | i | i | nt | nt | nt
Cc1nc2ccc(N=NC3=C(O)CC(C)(C)CC3=O)cc2s1 | i | i | i | i | i | i | nt | nt | nt
COc1ccc(C(=O)Nc2nccs2)cc1 | i | i | i | i | i | i | nt | nt | nt
O=C(NCc1nc2ccccc2[nH]1)c1ccc([N+](=O)[O-])cc1 | i | i | i | i | 52 | i | 75 | i | 40
O=C(NC(=S)N1CCCCC1c1cccnc1)c1ccc(F)cc1 (centres undefined) | i | i | i | i | i | i | nt | nt | nt
O=c1[nH]c(Cc2cccc(C(F)(F)F)c2)nc2ccccc12 | i | i | i | i | 51 | i | 55 | i | 27
COc1ccc(C2=Nc3ccccc3NC(=O)C2N(C(=O)c2cnc(C)cn2)c2ccc(N3CCOCC3)cc2)cc1 (centres undefined) | i | i | i | nt | i | i | nt | nt | nt
CCN1C(=NCCc2c[nH]c3ccccc23)N[C@@H](c2ccccc2)[C@H](C(=O)OC)[C@H]1C | i | i | i | i | i | i | nt | nt | nt
C=C(C)c1cccc(C(C)(C)NC(=O)Nc2ccc(C)cn2)c1 | i | i | i | i | i | i | nt | nt | nt
SMILES | eLon inh | SKN-1 block | iPSC survival up | PREPL inhibitor | TbMetRS inhib | MT1-MMP act inh | Tb MetRS conf | Jurkat cytotox | TbMetRS FP orth
O=C(NCc1ccc2c(c1)OCO2)C(=S)N1CCOCC1 | i | i | i | i | i | i | nt | nt | nt
CS(=O)(=O)Nc1cccc(NC(=O)c2ccc(-c3ccc(F)c(F)c3)c3ccoc23)c1 | i | i | i | nt | i | i | nt | nt | nt
COc1ccc2[nH]c3nc(SCC(=O)Nc4ccc5c(c4)OCO5)nnc3c2c1 | i | i | i | i | 56 | i | 88 | i | 73
Cc1ccc(C(=O)C2C(=O)C3CCC2C3)cc1 (centres undefined) | i | i | i | nt | i | i | nt | nt | nt
CC(=O)Nc1ccccc1NC(=O)c1ccccc1-c1ccccc1 | i | i | i | i | 46 | i | i | i | i
COc1cc(C2C(C#N)=C(N)Oc3cc(C)n(CCc4ccccc4)c(=O)c32)cc2c1OCO2 (centres undefined) | i | i | i | i | 85 | i | 11 | i | i
COc1cccc(CNC(=O)CSc2nnc3c(n2)[nH]c2ccc(F)cc23)c1 | i | i | i | i | i | i | nt | nt | nt
COc1cc(/C=C2\CCC(C)C3=C(c4cc(OC)c(OC)c(OC)c4)C(C#N)=C(N)OC32)cc(OC)c1OC (centres undefined) | i | i | i | nt | i | i | nt | nt | nt
Cc1cc(Cn2nc(-c3ccccc3)cc2C(=O)NCc2cccc(Br)c2)on1 | i | i | i | i | 54 | i | 84 | i | 68
CCN(CC)c1ccc(S(=O)(=O)N2CCOCC2)cc1NC(=O)CN1CCc2ccccc2C1 | i | i | i | i | i | i | nt | nt | nt
O=C(Nc1ccccc1)OCc1cnc(Cl)s1 | i | i | i | i | i | i | nt | nt | nt
CN(CC(=O)Nc1nc2ccccc2s1)S(=O)(=O)c1ccc(Br)cc1 | i | i | i | i | i | i | nt | nt | nt
COc1cccc(C2c3[nH]c4ccccc4c3C[C@H]3C(=O)N(C)CC(=O)N23)c1 (some centres undefined) | i | i | i | i | 15.9 | i | 30.9 | i | i
COc1ccc(OC)c(C2C(C#N)=C(N)Oc3cc(C)n(Cc4ccccn4)c(=O)c32)c1 (centres undefined) | i | i | i | i | 89 | i | 15 | i | i
Cc1cc(-c2ccccc2)n(-c2ccccc2)n1 | i | i | i | i | i | i | nt | nt | nt
CC(=NOC(=O)c1ccc(I)cc1)c1nccs1 | i | i | i | nt | i | i | nt | nt | nt
COC(=O)c1sc(-c2ccc(Cl)cc2)cc1NC(=O)CSCC(=O)O | i | i | i | i | 20.1 | i | 33.2 | i | 23.8
OC(c1cc(F)cc(Cl)c1)c1ncc(-c2ccccc2Cl)[nH]1 (centres undefined) | i | i | i | nt | 24 | i | 58 | i | 24
CN1CCN(C(=O)c2ccc(COc3ccc(Cl)cc3Cl)cc2)CC1 | i | i | i | i | 9.9 | i | 19 | i | i
